In ChEMBL document CHEMBL1949660 (Bioorg Med Chem Lett, 2012):
The source made the active and inactive calls.

How the values were obtained:
Histamine H3 receptor [1] = biological target: T1, Histamine H3 receptor (Homo sapiens, UniProt Q9Y5N1); assay: Displacement of [3H]NAMH from human histamine H3 receptor expressed in CHO cells; type: cell-based
In short: (§1)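 Radioligand displacement of [³H]NAMH from membranes isolated from CHO cells transfected with cloned human H₃ or rat H₃ receptors.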

Histamine H3 receptor [2] = biological target: Histamine H3 receptor (Rattus norvegicus, UniProt Q9QYN8); assay: Displacement of [3H]NAMH from rat histamine H3 receptor expressed in CHO cells; type: cell-based; in short: as §1
Chain of Histamine H3 receptor (Rattus norvegicus, UniProt Q9QYN8) (Q9QYN8 whole entry): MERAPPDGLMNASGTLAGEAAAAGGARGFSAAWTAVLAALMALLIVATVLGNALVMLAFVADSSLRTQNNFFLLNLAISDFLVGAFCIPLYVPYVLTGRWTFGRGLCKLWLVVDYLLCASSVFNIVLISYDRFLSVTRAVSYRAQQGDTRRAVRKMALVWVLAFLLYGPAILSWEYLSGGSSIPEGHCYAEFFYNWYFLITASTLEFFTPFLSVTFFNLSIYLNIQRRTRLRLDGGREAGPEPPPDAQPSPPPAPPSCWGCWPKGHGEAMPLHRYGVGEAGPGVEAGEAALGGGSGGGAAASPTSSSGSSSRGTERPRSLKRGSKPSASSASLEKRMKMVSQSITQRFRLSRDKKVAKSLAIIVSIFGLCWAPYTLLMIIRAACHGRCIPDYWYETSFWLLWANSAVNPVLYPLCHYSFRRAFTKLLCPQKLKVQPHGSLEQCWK

Histamine H3 receptor [3] = biological target: T1, Histamine H3 receptor; assay: Inverse agonist activity at human histamine H3 receptor assessed as inhibition of R-alpha-methylhistamine-induced [35S]GTPgammaS binding; type: functional
[4] = Apparent permeability across human Caco2 cells; type: ADME, cell-based; conditions: Caco-2
[5] = Half life in human liver microsomes; type: ADME, Microsome
[6] = Half life in rat liver microsomes; type: ADME, Microsome
[7] = Half life in dog liver microsomes; type: ADME, Canis lupus familiaris, Microsome
[8] = Half life in monkey liver microsomes; type: ADME, Macaca mulatta, Microsome; conditions: rhesus monkey
Cytochrome P450 1A2 = biological target: T2, Cytochrome P450 1A2 (Homo sapiens, UniProt P05177); assay: Inhibition of CYP1A2; type: ADME
T2 sequence (P05177 whole entry): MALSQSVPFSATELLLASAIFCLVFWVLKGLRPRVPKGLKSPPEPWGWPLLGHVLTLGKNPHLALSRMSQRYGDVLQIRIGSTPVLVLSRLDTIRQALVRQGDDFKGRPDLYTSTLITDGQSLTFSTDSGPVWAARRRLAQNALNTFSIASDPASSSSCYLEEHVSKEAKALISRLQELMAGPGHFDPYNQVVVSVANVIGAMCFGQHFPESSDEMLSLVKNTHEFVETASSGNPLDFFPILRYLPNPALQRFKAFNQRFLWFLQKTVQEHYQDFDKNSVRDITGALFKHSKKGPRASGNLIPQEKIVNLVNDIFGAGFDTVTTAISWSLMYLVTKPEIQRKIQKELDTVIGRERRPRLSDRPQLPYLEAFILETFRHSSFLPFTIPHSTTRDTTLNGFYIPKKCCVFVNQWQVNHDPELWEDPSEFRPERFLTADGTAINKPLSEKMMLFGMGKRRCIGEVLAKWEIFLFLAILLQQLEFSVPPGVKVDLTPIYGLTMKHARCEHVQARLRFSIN

Cytochrome P450 2C9 = Cytochrome P450 2C9 (Homo sapiens, UniProt P11712); assay: Inhibition of CYP2C9; type: ADME
Chain of Cytochrome P450 2C9 (P11712 whole entry): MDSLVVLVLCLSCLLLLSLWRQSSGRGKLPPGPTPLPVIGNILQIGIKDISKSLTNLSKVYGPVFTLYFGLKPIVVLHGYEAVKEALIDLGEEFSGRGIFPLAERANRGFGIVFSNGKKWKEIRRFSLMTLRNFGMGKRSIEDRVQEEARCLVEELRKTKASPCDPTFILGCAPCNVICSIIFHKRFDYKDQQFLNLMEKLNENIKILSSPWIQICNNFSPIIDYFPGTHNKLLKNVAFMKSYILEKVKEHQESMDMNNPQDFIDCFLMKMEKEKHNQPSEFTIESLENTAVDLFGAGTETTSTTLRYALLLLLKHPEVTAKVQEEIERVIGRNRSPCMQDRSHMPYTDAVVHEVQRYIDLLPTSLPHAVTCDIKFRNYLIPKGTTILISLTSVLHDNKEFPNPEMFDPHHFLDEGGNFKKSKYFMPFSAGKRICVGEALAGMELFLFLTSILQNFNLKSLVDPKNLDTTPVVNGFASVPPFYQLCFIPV

Cytochrome P450 2C19 = Cytochrome P450 2C19 (Homo sapiens, UniProt P33261); assay: Inhibition of CYP2C19; type: ADME
Chain of Cytochrome P450 2C19 (P33261 whole entry): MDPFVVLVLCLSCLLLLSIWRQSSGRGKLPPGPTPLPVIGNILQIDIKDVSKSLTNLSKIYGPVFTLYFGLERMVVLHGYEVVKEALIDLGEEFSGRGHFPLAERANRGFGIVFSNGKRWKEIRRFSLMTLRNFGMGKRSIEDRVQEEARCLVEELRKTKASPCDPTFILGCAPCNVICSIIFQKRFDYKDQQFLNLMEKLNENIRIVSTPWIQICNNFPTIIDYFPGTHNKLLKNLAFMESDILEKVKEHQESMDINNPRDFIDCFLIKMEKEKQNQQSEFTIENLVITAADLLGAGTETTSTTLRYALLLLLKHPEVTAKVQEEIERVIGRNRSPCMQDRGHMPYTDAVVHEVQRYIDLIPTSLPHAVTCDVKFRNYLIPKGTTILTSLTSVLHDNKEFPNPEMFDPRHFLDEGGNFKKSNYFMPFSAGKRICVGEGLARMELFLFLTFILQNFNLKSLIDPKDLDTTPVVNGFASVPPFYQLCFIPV

Cytochrome P450 2D6 = Cytochrome P450 2D6 (Homo sapiens, UniProt P10635); assay: Inhibition of CYP2D6; type: ADME
Chain of Cytochrome P450 2D6 (P10635 whole entry): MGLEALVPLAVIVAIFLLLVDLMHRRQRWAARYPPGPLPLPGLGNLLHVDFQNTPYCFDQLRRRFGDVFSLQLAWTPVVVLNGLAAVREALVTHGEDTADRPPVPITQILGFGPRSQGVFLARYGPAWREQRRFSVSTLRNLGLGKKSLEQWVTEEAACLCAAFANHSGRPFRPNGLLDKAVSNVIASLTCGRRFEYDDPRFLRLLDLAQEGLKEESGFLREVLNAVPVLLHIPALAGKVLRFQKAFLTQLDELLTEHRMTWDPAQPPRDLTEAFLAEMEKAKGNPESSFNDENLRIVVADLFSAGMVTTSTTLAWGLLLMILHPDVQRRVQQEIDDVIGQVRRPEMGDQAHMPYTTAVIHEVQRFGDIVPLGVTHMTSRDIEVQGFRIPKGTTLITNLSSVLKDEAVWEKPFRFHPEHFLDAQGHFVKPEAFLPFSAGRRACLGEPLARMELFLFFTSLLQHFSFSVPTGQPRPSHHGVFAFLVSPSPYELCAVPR

Cytochrome P450 3A4 = Cytochrome P450 3A4 (Homo sapiens, UniProt P08684); assay: Inhibition of CYP3A4; type: ADME
Chain of Cytochrome P450 3A4 (P08684 whole entry): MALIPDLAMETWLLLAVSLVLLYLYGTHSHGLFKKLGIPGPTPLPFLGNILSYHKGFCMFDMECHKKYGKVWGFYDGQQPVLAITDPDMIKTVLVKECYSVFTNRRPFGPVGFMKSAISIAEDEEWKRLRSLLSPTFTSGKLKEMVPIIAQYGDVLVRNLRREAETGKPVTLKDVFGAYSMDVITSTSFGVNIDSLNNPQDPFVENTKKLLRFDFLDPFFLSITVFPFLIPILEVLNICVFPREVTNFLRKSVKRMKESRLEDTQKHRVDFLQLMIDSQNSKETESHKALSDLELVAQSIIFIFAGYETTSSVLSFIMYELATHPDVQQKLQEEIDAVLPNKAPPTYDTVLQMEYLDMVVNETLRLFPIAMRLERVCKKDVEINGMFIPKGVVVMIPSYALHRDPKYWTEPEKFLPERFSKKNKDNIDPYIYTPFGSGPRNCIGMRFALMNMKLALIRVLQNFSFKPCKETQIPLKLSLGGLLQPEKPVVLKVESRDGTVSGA

[9] = biological target: Sodium-dependent dopamine transporter (Homo sapiens) (UniProt Q01959); assay: Inhibition of DAT at 10 uM
Chain of Sodium-dependent dopamine transporter (Homo sapiens) (Q01959 whole entry): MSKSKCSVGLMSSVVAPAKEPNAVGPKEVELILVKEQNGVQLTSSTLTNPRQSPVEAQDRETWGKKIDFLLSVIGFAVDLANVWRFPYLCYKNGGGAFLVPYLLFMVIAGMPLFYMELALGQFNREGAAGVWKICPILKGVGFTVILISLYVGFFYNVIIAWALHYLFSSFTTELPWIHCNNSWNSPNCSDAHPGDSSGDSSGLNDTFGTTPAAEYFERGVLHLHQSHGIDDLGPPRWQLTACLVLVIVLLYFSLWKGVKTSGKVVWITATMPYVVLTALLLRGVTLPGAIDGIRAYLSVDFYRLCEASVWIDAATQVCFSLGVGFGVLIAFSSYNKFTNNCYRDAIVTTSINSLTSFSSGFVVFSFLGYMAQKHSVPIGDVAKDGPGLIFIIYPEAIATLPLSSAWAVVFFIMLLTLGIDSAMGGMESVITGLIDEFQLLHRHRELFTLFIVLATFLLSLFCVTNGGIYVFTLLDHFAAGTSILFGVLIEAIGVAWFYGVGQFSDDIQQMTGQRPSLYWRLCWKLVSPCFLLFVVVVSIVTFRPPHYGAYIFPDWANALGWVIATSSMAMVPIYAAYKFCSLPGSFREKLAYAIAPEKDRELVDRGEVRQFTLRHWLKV

[10] = biological target: Voltage-gated inwardly rectifying potassium channel KCNH2 (Homo sapiens, UniProt Q12809); assay: Inhibition of human Erg by patch clamp assay
Chain of Voltage-gated inwardly rectifying potassium channel KCNH2 (Q12809 whole entry): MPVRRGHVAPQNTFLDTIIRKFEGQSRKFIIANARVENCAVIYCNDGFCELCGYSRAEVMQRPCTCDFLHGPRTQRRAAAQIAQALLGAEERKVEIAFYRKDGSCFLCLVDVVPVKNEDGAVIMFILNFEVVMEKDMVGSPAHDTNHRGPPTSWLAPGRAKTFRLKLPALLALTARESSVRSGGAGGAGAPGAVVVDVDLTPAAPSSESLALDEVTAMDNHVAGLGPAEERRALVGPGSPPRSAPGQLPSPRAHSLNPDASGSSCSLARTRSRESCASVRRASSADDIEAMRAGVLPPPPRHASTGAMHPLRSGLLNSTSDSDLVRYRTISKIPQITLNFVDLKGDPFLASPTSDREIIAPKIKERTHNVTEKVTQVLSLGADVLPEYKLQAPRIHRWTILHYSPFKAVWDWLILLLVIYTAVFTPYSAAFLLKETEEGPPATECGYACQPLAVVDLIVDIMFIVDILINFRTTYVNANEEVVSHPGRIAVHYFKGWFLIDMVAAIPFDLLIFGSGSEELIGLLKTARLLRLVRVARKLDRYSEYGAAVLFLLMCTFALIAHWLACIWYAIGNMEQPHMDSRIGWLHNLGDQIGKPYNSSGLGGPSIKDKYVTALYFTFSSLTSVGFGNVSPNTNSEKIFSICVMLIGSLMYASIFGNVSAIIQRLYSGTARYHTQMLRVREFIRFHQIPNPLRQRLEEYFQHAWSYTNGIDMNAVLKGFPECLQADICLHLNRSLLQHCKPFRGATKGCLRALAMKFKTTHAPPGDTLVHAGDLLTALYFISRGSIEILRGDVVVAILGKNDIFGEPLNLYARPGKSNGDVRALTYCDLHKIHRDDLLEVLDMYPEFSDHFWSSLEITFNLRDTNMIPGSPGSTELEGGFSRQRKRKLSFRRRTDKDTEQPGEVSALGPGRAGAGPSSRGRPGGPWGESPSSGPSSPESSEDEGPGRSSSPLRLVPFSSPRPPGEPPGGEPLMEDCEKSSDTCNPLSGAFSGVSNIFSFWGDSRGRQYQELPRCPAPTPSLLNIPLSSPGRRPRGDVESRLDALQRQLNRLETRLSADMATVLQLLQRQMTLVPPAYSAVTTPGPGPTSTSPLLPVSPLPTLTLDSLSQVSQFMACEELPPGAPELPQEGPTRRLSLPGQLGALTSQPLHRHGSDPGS

[11] = Half life in rat at 1 mg/kg, iv; type: ADME, organism-based; parameters: dose 1 mg/kg, route intravenous; conditions: in vivo
In short: (§2)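 Rat PK: iv dose with vehicle 3% DMSO, 30% solutol, 67% phosphate buffered saline. Oral 5 mg/kg dose with vehicle 50% Tween 80, 40% propylene carbonate, 10% propylene glycol.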

[12] = Volume of distribution in rat at 1 mg/kg, iv; type: ADME, organism-based; parameters: dose 1 mg/kg, route intravenous; conditions: in vivo; in short: as §2
[13] = Clearance in rat at 1 mg/kg, iv; type: ADME, organism-based; parameters: dose 1 mg/kg, route intravenous; conditions: in vivo; in short: as §2
[14] = Cmax in rat at 5 mg/kg, po; type: ADME, organism-based; parameters: dose 5 mg/kg, route oral; conditions: in vivo
[15] = Oral bioavailability in rat at 5 mg/kg; type: ADME, organism-based; conditions: in vivo; in short: as §2
[16] = Drug uptake in rat brain at 5 mg/kg, po measured after 6 hrs; type: ADME, organism-based; parameters: dose 5 mg/kg, route oral; conditions: read-out: Drug uptake
In short: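 Rats given 5 mg/kg po in 50% Tween 80, 40% propylene carbonate, 10% propylene glycol. Brain concentration determined 6 h after dosing.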

[17] = Ratio drug uptake in brain to plasma of rat at 10 mg/kg, ip measured after 6 hrs; type: ADME, organism-based; parameters: dose 10 mg/kg, route intraperitoneal; conditions: read-out: BPR
Homo sapiens [18] = species: Homo sapiens; assay: Selectivity for human histamine H3 receptor over human histamine H1 receptor
In short: (§3)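 The hH3 side comes from displacement of [³H]NAMH binding in membranes from CHO cells transfected with cloned human H3 receptor. Human H1, H2 and H4 receptors were tested in an outsourced receptor selectivity profiling screen (LeadProfiler/Spectrum). The value is the fold-selectivity of hH3 over each subtype.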

Homo sapiens [19] = species: Homo sapiens; assay: Selectivity for human histamine H3 receptor over human histamine H2 receptor; in short: as §3
Homo sapiens [20] = species: Homo sapiens; assay: Selectivity for human histamine H3 receptor over human histamine H4 receptor; in short: as §3
[21] = Plasma protein binding in rat; type: ADME, cell-free; conditions: read-out: PPB
[22] = Plasma protein binding in dog; type: ADME, cell-free, Canis lupus familiaris; conditions: read-out: PPB
[23] = Plasma protein binding in human; type: ADME, cell-free; conditions: read-out: PPB
Rattus norvegicus [24] = assay: Inhibition of RAMH-induced dipsogenia in ip dosed rat; type: functional
Rattus norvegicus [25] = assay: Effect on sleep-awake cycle in ip dosed EEG/EMG rat model assessed as wake promotion after 4 hrs; type: functional, organism-based
In short: (§4)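 Rats surgically implanted for chronic EEG and EMG recording. Wake, slow-wave sleep and REM sleep scored by standard criteria. Doses spanned […]–30 mg/kg ip, given during the normal quiet (lights-on) period, with a vehicle group as control. Cumulative wake time taken as AUC over time after dosing. Statistics by ANOVA.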

Rattus norvegicus [26] = assay: Effect on sleep-awake cycle in EEG/EMG rat model assessed as wake promotion at 0.1 to 1 mg/kg, ip after 4 hrs relative to control; type: functional; conditions: dose mg/kg 0.1-1; route intraperitoneal; in short: as §4
Rattus norvegicus [27] = assay: Effect on sleep-awake cycle in EEG/EMG rat model assessed as wake promotion time at 0.1 mg/kg, ip after 4 hrs (reference value: 80 +/- 5 mins); type: functional; conditions: route intraperitoneal; in short: as §4
Rattus norvegicus [28] = assay: Effect on sleep-awake cycle in EEG/EMG rat model assessed as wake promotion time at 0.3 mg/kg, ip after 4 hrs (reference value: 80 +/- 5 mins); type: functional; conditions: route intraperitoneal; in short: as §4
Rattus norvegicus [29] = assay: Effect on sleep-awake cycle in EEG/EMG rat model assessed as wake promotion time at 1 mg/kg, ip after 4 hrs (reference value: 80 +/- 5 mins); type: functional; conditions: route intraperitoneal; in short: as §4
Rattus norvegicus [30] = assay: Effect on sleep-awake cycle in EEG/EMG rat model assessed as wake promotion at 10 mg/kg, ip after 2 hrs; type: functional; conditions: route intraperitoneal; in short: as §4
Rattus norvegicus [31] = assay: Effect on sleep-awake cycle in EEG/EMG rat model assessed as wake promotion time at 10 mg/kg, ip after 4 hrs relative to control; type: functional; conditions: route intraperitoneal; in short: as §4
Rattus norvegicus [32] = assay: Effect on sleep-awake cycle in EEG/EMG rat model assessed as wake promotion time at 30 mg/kg, ip after 4 hrs relative to control; type: functional; conditions: route intraperitoneal; in short: as §4
Rattus norvegicus [33] = assay: Effect on sleep-awake cycle in EEG/EMG rat model assessed as awake time at 10 mg/kg, ip after 4 hrs relative to control; type: functional; conditions: route intraperitoneal; in short: as §4
Rattus norvegicus [34] = assay: Effect on sleep-awake cycle in EEG/EMG rat model assessed as awake time at 30 mg/kg, ip after 4 hrs relative to control; type: functional; conditions: route intraperitoneal; in short: as §4
Rattus norvegicus [35] = assay: Effect on sleep-awake cycle in EEG/EMG rat model assessed as maximal cumulative wake surplus time at 30 mg/kg, ip after 7 hrs relative to control; type: functional; conditions: route intraperitoneal; in short: as §4
Rattus norvegicus [36] = assay: Effect on sleep-awake cycle in EEG/EMG rat model assessed as wake surplus at 30 mg/kg, ip up to 22 hrs; type: functional, organism-based; parameters: dose 30 mg/kg; in short: as §4
Rattus norvegicus [37] = assay: Effect on sleep-awake cycle in EEG/EMG rat model assessed as sleep rebound at 0.1 to 30 mg/kg, ip; type: functional, organism-based; in short: as §4

T1 sequence (Q9Y5N1 whole entry): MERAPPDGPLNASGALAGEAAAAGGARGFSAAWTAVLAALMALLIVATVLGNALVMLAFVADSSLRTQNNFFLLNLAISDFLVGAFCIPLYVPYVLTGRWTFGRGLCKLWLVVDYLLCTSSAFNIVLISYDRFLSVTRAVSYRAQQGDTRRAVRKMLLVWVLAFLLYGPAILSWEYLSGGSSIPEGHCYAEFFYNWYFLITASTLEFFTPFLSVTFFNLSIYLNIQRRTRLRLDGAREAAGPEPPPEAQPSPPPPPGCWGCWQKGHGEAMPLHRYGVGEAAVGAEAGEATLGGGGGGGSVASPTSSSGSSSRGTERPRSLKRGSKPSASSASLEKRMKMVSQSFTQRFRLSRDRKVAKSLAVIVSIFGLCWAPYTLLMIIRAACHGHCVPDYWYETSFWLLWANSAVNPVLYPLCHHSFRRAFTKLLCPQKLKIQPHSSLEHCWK

O=c1ccc(-c2ccc(OC3CCN(C4CCCC4)CC3)nc2)n[nH]1
Ki (Histamine H3 receptor [1]): 26 nM | Ki (Histamine H3 receptor [2]): 51 nM

CC(C)N1CCC(Oc2ccc(-c3ccc(=O)n(C)n3)cc2)CC1
Ki (Histamine H3 receptor [1]): 9.2 nM | Ki (Histamine H3 receptor [2]): 46 nM

CC(C)N1CCC(Oc2ccc(-c3ccc(=O)[nH]n3)cn2)CC1
Ki (Histamine H3 receptor [1]): 15 nM | Ki (Histamine H3 receptor [2]): 101 nM

O=c1ccc(-c2ccc(OC3CCN(C4CCCC4)CC3)cc2)n[nH]1
Ki (Histamine H3 receptor [1]): 5.1 nM | Ki (Histamine H3 receptor [2]): 7 nM

Cn1nc(-c2ccc(OC3CCN(C4CCCC4)CC3)cc2)ccc1=O
Ki (Histamine H3 receptor [1]): 2.7 nM

O=C1CCC(c2ccc(OC3CCN(C4CCC4)CC3)cc2)=NN1
Ki (Histamine H3 receptor [1]): 3.7 nM | Ki (Histamine H3 receptor [2]): 6.7 nM

CC(C)n1nc(-c2ccc(OC3CCN(C4CCC4)CC3)nc2)ccc1=O
Ki (Histamine H3 receptor [1]): 6.5 nM | Ki (Histamine H3 receptor [2]): 9.4 nM

CC1(C)CC(c2ccc(OC3CCN(C4CCC4)CC3)cc2)=NNC1=O
Ki (Histamine H3 receptor [1]): 2.7 nM | Ki (Histamine H3 receptor [2]): 4.4 nM | EC50 (Histamine H3 receptor [3]): 0.8 nM | Papp [4]: 270 nm/s | half-life [5]: > 40 min | half-life [6]: > 40 min | half-life [7]: > 40 min | half-life [8]: > 40 min | IC50 (Cytochrome P450 1A2): > 30000 nM | IC50 (Cytochrome P450 2C9): > 30000 nM | IC50 (Cytochrome P450 2C19): > 30000 nM | IC50 (Cytochrome P450 2D6): > 30000 nM | IC50 (Cytochrome P450 3A4): > 30000 nM | inhibition [9]: 8% | IC50 [10]: 21000 nM | half-life [11]: 114 min | Vd [12]: 3.1 L/kg | clearance [13]: 1.08 L/h/kg | Cmax [14]: 0.27 µg/mL | bioavailability [15]: 33% | concentration at 6 h [16]: 2.1 µM | Kp at 6 h [17]: 4 | Selectivity ratio (Homo sapiens [18]): > 1000 | Selectivity ratio (Homo sapiens [19]): > 1000 | Selectivity ratio (Homo sapiens [20]): > 1000 | fraction unbound [21]: 0.5 | fraction unbound [22]: 0.5 | fraction unbound [23]: 0.5 | ED50 (Rattus norvegicus [24]): 0.14 mg/kg | inhibition (Rattus norvegicus [24]): Dose-dependent effect | Activity (Rattus norvegicus [25]): Dose-dependent effect | Activity (Rattus norvegicus [26]): 45% | Time (Rattus norvegicus [27]): 115 min | Time (Rattus norvegicus [28]): 122 min | Time (Rattus norvegicus [29]): 116 min | Activity (Rattus norvegicus [30]): 90% | Activity (Rattus norvegicus [31]): 152% | Activity (Rattus norvegicus [32]): 193% | Activity (Rattus norvegicus [33]): 84% | Activity (Rattus norvegicus [34]): 98% | Time (Rattus norvegicus [35]): 196 min | Activity (Rattus norvegicus [36]): Active | Activity (Rattus norvegicus [37]): inactive

Cn1nc(-c2ccc(OC3CCN(C4CCCC4)CC3)nc2)ccc1=O
Ki (Histamine H3 receptor [1]): 5.9 nM | Ki (Histamine H3 receptor [2]): 12 nM

CC1(C)CC(c2ccc(OC3CCN(C4CCC4)CC3)c(F)c2)=NNC1=O
Ki (Histamine H3 receptor [1]): 7.1 nM | Ki (Histamine H3 receptor [2]): 7.2 nM

Cc1cc(=O)[nH]nc1-c1ccc(OC2CCN(C3CCC3)CC2)cc1
Ki (Histamine H3 receptor [1]): 4.4 nM | Ki (Histamine H3 receptor [2]): 6.3 nM
